{"source": "ChEMBL document CHEMBL3244066", "about": "“Inhibition of histidine decarboxylase. Derivatives of histidine” (J Med Chem, 1977)", "note": "Peptide text beside a SMILES is read from it."}
{"target": "T1, Histidine decarboxylase (Rattus norvegicus) (UniProt P16453)", "T1 sequence (whole entry)": "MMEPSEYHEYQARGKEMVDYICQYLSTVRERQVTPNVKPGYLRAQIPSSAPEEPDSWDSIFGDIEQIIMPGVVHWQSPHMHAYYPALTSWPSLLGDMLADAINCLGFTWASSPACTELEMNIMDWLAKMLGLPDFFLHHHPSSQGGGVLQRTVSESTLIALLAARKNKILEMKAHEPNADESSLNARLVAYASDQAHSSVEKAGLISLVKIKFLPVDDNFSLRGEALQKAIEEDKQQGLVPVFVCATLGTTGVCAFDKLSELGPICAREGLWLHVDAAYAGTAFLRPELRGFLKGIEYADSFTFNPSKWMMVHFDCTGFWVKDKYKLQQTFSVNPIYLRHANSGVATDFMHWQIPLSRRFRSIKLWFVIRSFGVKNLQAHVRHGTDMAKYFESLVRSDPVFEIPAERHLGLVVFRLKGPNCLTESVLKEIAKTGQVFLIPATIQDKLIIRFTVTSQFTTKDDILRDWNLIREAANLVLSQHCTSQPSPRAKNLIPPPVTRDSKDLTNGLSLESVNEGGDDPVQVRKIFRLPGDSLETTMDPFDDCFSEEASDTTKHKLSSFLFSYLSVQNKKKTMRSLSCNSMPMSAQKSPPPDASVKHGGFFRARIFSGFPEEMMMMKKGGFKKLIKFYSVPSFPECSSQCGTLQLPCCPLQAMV", "experiment": "Inhibition of histidine decarboxylase in Sprague-Dawley rat stomach assessed as decrease in 14CO2 production using L-histidine-carboxyl-14C as substrate at 0.13 mM by scintillation counting analysis", "outline": "(§1)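 Enzyme from rat stomach: homogenized in 0.1 M K phosphate–0.1 mM pyridoxal phosphate, pH 6.9, at 0–4 °C. Then 39 000g and 100 000g spins and a 20–45% ammonium sulfate cut. Assayed in triplicate with 0.05 M K phosphate, pH 6.9, 0.03 mM PLP and 0.24 mM L-histidine-carboxyl-14C (final) for 30 min at 37 °C. Inhibitors were fresh in water, generally 0.1 mM. HCl-released 14CO2 was trapped on Hyamine paper for 1 h and counted. % inhibition was taken after blank subtraction.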", "units": {"inhibition": "%"}}
{"smiles": "O=C(O)CCc1c[nH]cn1", "inhibition": 9}
{"smiles": "O=C(O)[C@@H](O)Cc1c[nH]cn1", "inhibition": 0}
{"target": "T1, Histidine decarboxylase (Rattus norvegicus)", "experiment": "Inhibition of histidine decarboxylase in Sprague-Dawley rat stomach assessed as decrease in 14CO2 production using L-histidine-carboxyl-14C as substrate at 0.012 mM by scintillation counting analysis", "outline": "as §1", "units": {"inhibition": "%"}}
{"smiles": "CCOC(=O)[C@@H](N)Cc1c[nH]cn1", "inhibition": 50}
{"target": "T1, Histidine decarboxylase (Rattus norvegicus)", "experiment": "Inhibition of histidine decarboxylase in Sprague-Dawley rat stomach assessed as decrease in 14CO2 production using L-histidine-carboxyl-14C as substrate at 0.32 mM by scintillation counting analysis", "outline": "as §1", "units": {"inhibition": "%"}}
{"smiles": "C[C@](N)(Cc1c[nH]cn1)C(=O)O", "inhibition": 50}
{"target": "T1, Histidine decarboxylase (Rattus norvegicus)", "experiment": "Inhibition of histidine decarboxylase in Sprague-Dawley rat stomach assessed as decrease in 14CO2 production using L-histidine-carboxyl-14C as substrate at 0.10 mM by scintillation counting analysis", "outline": "as §1", "units": {"inhibition": "%"}}
{"smiles": "Cn1cnc(C[C@H](N)C(=O)O)c1", "inhibition": 0}
{"smiles": "CCCC(N)(Cc1c[nH]cn1)C(=O)OC", "note": "(racemic)", "inhibition": 2}
{"smiles": "CCOC(=O)C(Cc1c[nH]cn1)(c1ccccc1)[N+](=O)[O-]", "note": "(racemic)", "inhibition": 22}
{"smiles": "N[C@@H](Cc1c[nH]cn1)C(=O)NCC(=O)O", "note": "(H-His-Gly-OH)", "inhibition": 0}
{"smiles": "O=C(O)C(Br)Cc1cnc[nH]1", "note": "(racemic)", "inhibition": 13}
{"smiles": "Cc1nc(CC(N)C(=O)O)c[nH]1", "note": "(racemic)", "inhibition": 0}
{"smiles": "N[C@@H](Cc1cnc[nH]1)C(=O)NO", "inhibition": 14}
{"smiles": "CCCCC(Cc1c[nH]cn1)(C(=O)OC)[N+](=O)[O-]", "note": "(racemic)", "inhibition": 24}
{"smiles": "CCOC(=O)C(N)(CC)Cc1c[nH]cn1", "note": "(racemic)", "inhibition": 13}
{"smiles": "CCCC(Cc1c[nH]cn1)(C(=O)OC)[N+](=O)[O-]", "note": "(racemic)", "inhibition": 32}
{"smiles": "COC(=O)CCc1c[nH]cn1", "inhibition": 10}
{"smiles": "COC(=O)C(C)(Cc1c[nH]cn1)[N+](=O)[O-]", "note": "(racemic)", "inhibition": 25}
{"smiles": "CNC(=O)C(N)Cc1c[nH]cn1", "note": "(racemic)", "inhibition": 0}
{"smiles": "CCCCC(N)(Cc1c[nH]cn1)C(=O)O", "note": "(racemic)", "inhibition": 3}
{"smiles": "CCOC(=O)C(CC)(Cc1c[nH]cn1)[N+](=O)[O-]", "note": "(racemic)", "inhibition": 5}
{"smiles": "C[C@](N)(Cc1c[nH]cn1)C(=O)O", "inhibition": 19}
{"smiles": "C[n+]1c[nH]cc1C[C@H](N)C(=O)O", "inhibition": 0}
{"smiles": "COC(=O)C(C)(N)Cc1c[nH]cn1", "note": "(racemic)", "inhibition": 3}
{"smiles": "CCCCC(N)(Cc1c[nH]cn1)C(=O)OC", "note": "(racemic)", "inhibition": 0}
{"smiles": "CCCCOC(=O)C(N)Cc1c[nH]cn1", "note": "(racemic)", "inhibition": 62}
{"smiles": "COC(=O)[C@@H](N)Cc1nc[nH]c1[N+](=O)[O-]", "inhibition": 3}
{"smiles": "CCCOC(=O)C(N)Cc1c[nH]cn1", "note": "(racemic)", "inhibition": 22}
{"smiles": "N[C@@H](Cc1nc[nH]c1[N+](=O)[O-])C(=O)O", "inhibition": 0}
{"target": "T2, Histidine decarboxylase (Rattus norvegicus, UniProt P16453)", "T2 sequence (P16453 whole entry)": "T1 sequence (whole entry)", "experiment": "Inhibition of histidine decarboxylase in Sprague-Dawley rat stomach assessed as decrease in 14CO2 production using L-histidine-carboxyl-14C as substrate by Dixon plot analysis", "outline": "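Ki from a Dixon plot of reciprocal activity versus inhibitor concentration. Used the ammonium sulfate–fractionated rat stomach extract, 0.24 mM L-histidine-carboxyl-14C, 0.03 mM PLP, pH 6.9 phosphate, 30 min at 37 °C, and Hyamine trapping of 14CO2 with scintillation counting. Inhibitor was run in duplicate at four concentrations from 1 to 50 μM.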", "units": {"Ki": "µM"}}
{"smiles": "COC(=O)[C@@H](N)Cc1c[nH]cn1", "Ki": 1.8}
{"target": "T1, Histidine decarboxylase (Rattus norvegicus)", "experiment": "Inhibition of histidine decarboxylase in Sprague-Dawley rat stomach assessed as decrease in 14CO2 production using L-histidine-carboxyl-14C as substrate at 0.004 mM by scintillation counting analysis", "outline": "as §1", "units": {"inhibition": "%"}}
{"smiles": "COC(=O)[C@@H](N)Cc1c[nH]cn1", "inhibition": 50}
{"target": "T1, Histidine decarboxylase (Rattus norvegicus)", "experiment": "Inhibition of histidine decarboxylase in Sprague-Dawley rat stomach assessed as decrease in 14CO2 production using L-histidine-carboxyl-14C as substrate at 0.50 mM by scintillation counting analysis", "outline": "as §1", "units": {"inhibition": "%"}}
{"smiles": "CC(=O)N[C@@H](Cc1c[nH]cn1)C(=O)O", "inhibition": 0}
